Values after ≈ are worked out from the molar mass of the structure shown.
How the values were obtained:
Escherichia coli [1] = experiment: Antibacterial activity against Escherichia coli; assay type: functional
Method in brief: (§1)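 NCCLS tube-dilution MIC using B. subtilis ATCC9372 and E. coli ATCC25922. Strains were grown on Mueller Hinton agar at 37°C for 24 h. […] Tubes were incubated at 37°C for 24 h, and the MIC was read as the last tube without turbidity.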

Bacillus subtilis [2] = experiment: Antibacterial activity against Bacillus subtilis; assay type: functional; method in brief: as §1
[3] = system: Staphylococcus epidermidis; experiment: Antibacterial activity against penicillin-resistant Staphylococcus epidermidis clinical isolates after 24 hrs by broth microdilution method; assay type: functional
Bacillus subtilis [4] = experiment: microbe, parasite or virus in culture; assay type: functional; settings: ATCC 9372, 24 h
Pseudomonas aeruginosa [5] = experiment: microbe, parasite or virus in culture; assay type: functional; settings: ATCC 27853, 24 h
[6] = biological target: T1, Cell division protein FtsZ (Escherichia coli K-12) (UniProt P0A9A6); experiment: Inhibition of Escherichia coli ATCC 25922 recombinant N-His6-tagged FtsZ polymerization expressed in Escherichia coli BL21(DE3) by light scattering assay
T1 sequence (whole entry): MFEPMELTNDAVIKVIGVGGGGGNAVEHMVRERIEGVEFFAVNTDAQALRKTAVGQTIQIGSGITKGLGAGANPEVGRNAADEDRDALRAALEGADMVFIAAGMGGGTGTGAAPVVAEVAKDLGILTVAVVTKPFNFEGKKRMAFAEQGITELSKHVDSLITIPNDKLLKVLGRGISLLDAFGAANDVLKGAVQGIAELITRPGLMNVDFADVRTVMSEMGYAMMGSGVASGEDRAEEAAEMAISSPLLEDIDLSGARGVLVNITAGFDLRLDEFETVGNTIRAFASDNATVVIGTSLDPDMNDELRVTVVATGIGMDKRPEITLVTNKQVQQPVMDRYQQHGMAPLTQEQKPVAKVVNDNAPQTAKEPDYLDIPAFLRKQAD
Method in brief: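 E. coli FtsZ (N-His6, expressed in BL21(DE3), Ni-affinity purified) at 12 µM in 50 mM MES, 5 mM MgCl2, 50 mM KCl, pH 6.5 with compound at various concentrations, 2% DMSO, 30°C. Right-angle light scattering at 400 nm (excitation and emission). 120 s baseline, then polymerization started with 2 mM GTP and followed for 2000 s.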

Staphylococcus aureus [7] = experiment: microbe, parasite or virus in culture; assay type: functional; settings: ATCC 25923, 24 h
[8] = biological target: T1, Cell division protein FtsZ (Escherichia coli K-12); experiment: (§2) Inhibition of Escherichia coli ATCC 25922 recombinant N-His6-tagged FtsZ polymerization expressed in Escherichia coli BL21(DE3) incubated for 15 mins prior to GTP addition measured after 390 mins by malachite green staining-based GTPase assay; settings: in the assay text read “30 mins” for “390 mins”
Method in brief: (§3)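 Purified N-His6 E. coli FtsZ (10 µM) in 50 mM MES, 5 mM MgCl2, 50 mM KCl, pH 6.5 with compound at varying concentrations (2% DMSO), preincubated 15 min at room temperature. 50 μM GTP then added for 30 min at 37°C. Released phosphate measured by Malachite Green reagent (20% v/v) at A620, background-subtracted and read against a phosphate standard curve.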

Staphylococcus aureus [9] = experiment: microbe, parasite or virus in culture; assay type: functional; settings: ATCC 29213, 24 h
Staphylococcus aureus [10] = experiment: Antibacterial activity against penicillin-resistant Staphylococcus aureus clinical isolates after 24 hrs by broth microdilution method; assay type: functional
Streptococcus pyogenes [11] = experiment: Antibacterial activity against penicillin-susceptible Streptococcus pyogenes clinical isolates after 24 hrs by broth microdilution method; assay type: functional
Bacillus subtilis [12] = experiment: microbe, parasite or virus in culture; assay type: functional; settings: ATCC 9372, 5 h
Pseudomonas aeruginosa [13] = experiment: microbe, parasite or virus in culture; assay type: functional; settings: ATCC 27853, 5 h
Streptococcus pyogenes [14] = experiment: Antibacterial activity against penicillin-resistant Streptococcus pyogenes clinical isolates after 24 hrs by broth microdilution method; assay type: functional
Staphylococcus aureus [15] = experiment: microbe, parasite or virus in culture; assay type: functional; settings: ATCC 25923, 5 h
Escherichia coli [16] = experiment: microbe, parasite or virus in culture; assay type: functional; settings: ATCC 25922, 24 h
Escherichia coli [17] = experiment: microbe, parasite or virus in culture; assay type: functional; settings: ATCC 25922, 5 h
[18] = system: Staphylococcus epidermidis; experiment: Ratio of cinnamic acid MIC to compound MIC for Staphylococcus epidermidis; assay type: functional
[19] = system: Staphylococcus epidermidis; experiment: Ratio of curcumin MIC to compound MIC for Staphylococcus epidermidis; assay type: functional
[20] = biological target: T2, Cell division protein FtsZ (Escherichia coli K-12, UniProt P0A9A6); experiment: as §2; settings: in the assay text read “30 mins” for “390 mins”; method in brief: as §3
T2 sequence (P0A9A6 whole entry): T1 sequence (whole entry)

[21] = system: Staphylococcus epidermidis; experiment: Ratio of ciprofloxacin MIC to compound MIC for Staphylococcus epidermidis; assay type: functional
Staphylococcus aureus [22] = experiment: Ratio of cinnamic acid MIC to compound MIC for penicillin-susceptible Staphylococcus aureus ATCC 25923; assay type: functional
Staphylococcus aureus [23] = experiment: Ratio of curcumin MIC to compound MIC for penicillin-susceptible Staphylococcus aureus ATCC 25923; assay type: functional
Staphylococcus aureus [24] = experiment: Ratio of ciprofloxacin MIC to compound MIC for penicillin-susceptible Staphylococcus aureus ATCC 25923; assay type: functional

| SMILES | MIC [3] [µg/mL] | MIC (Bacillus subtilis [4]) [µg/mL] | MIC (Pseudomonas aeruginosa [5]) [µg/mL] | inhibition [6] | MIC (Staphylococcus aureus [7]) [µg/mL] | inhibition [8] | MIC (Staphylococcus aureus [9]) [µg/mL] | MIC (Staphylococcus aureus [10]) [µg/mL] | MIC (Streptococcus pyogenes [11]) [µg/mL] | MIC (Bacillus subtilis [12]) [µg/mL] | MIC (Pseudomonas aeruginosa [13]) [µg/mL] | MIC (Streptococcus pyogenes [14]) [µg/mL] | MIC (Staphylococcus aureus [15]) [µg/mL] | MIC (Escherichia coli [16]) [µg/mL] | MIC (Escherichia coli [17]) [µg/mL] | other results |
| --- | --- | --- | --- | --- | --- | --- | --- | --- | --- | --- | --- | --- | --- | --- | --- | --- |
| O=C/C=C/c1ccccc1 |  |  |  |  |  |  |  |  |  |  |  |  |  |  |  | MIC (Escherichia coli [1]): 1000 µg/mL (≈ 7570 µM); MIC (Bacillus subtilis [2]): 500 µg/mL (≈ 3780 µM) |
| Cc1nc2ccccc2n1C(=O)/C=C/c1ccc(Cl)cc1 | 16 (≈ 53.9 µM) | 128 (≈ 431 µM) | 128 (≈ 431 µM) | Dose-dependent effect | 8 (≈ 27 µM) | Dose-dependent effect | > 128 | 64 (≈ 216 µM) | 32 (≈ 108 µM) | > 128 | > 128 | 8 (≈ 27 µM) | 0.5 (≈ 1.68 µM) | 128 (≈ 431 µM) | > 128 |  |
| Cc1nccn1-c1cc(NC(=O)/C=C/c2ccc([N+](=O)[O-])cc2)cc(C(F)(F)F)c1 | > 128 | 128 (≈ 307 µM) | > 128 |  | 128 (≈ 307 µM) |  | > 128 | > 128 | 32 (≈ 76.9 µM) | 128 (≈ 307 µM) | 128 (≈ 307 µM) | 128 (≈ 307 µM) | 32 (≈ 76.9 µM) | > 128 | > 128 |  |
| Cc1nc2ccccc2n1C(=O)/C=C/c1ccc(Cl)cc1Cl | 4 (≈ 12.1 µM) | 128 (≈ 386 µM) | 128 (≈ 386 µM) | Dose-dependent effect | 4 (≈ 12.1 µM) | Dose-dependent effect | > 128 | 16 (≈ 48.3 µM) | > 128 | > 128 | > 128 | 64 (≈ 193 µM) | 1 (≈ 3.02 µM) | 128 (≈ 386 µM) | > 128 | Ratio [18]: >32; Ratio [19]: >32; IC50 [20]: 90.6 µM; Ratio [21]: >32 |
| Cc1nc2ccccc2n1C(=O)/C=C/c1ccc([N+](=O)[O-])cc1 | 128 (≈ 417 µM) | 128 (≈ 417 µM) | 128 (≈ 417 µM) |  | 16 (≈ 52.1 µM) |  | > 128 | 128 (≈ 417 µM) | 64 (≈ 208 µM) | > 128 | > 128 | 16 (≈ 52.1 µM) | 0.5 (≈ 1.63 µM) | 128 (≈ 417 µM) | > 128 |  |
| Cc1nc2ccccc2n1C(=O)/C=C/c1ccccc1 | 32 (≈ 122 µM) | 128 (≈ 488 µM) | 128 (≈ 488 µM) |  | 4 (≈ 15.2 µM) |  | > 128 | 64 (≈ 244 µM) | 128 (≈ 488 µM) | > 128 | > 128 | 128 (≈ 488 µM) | 0.25 (≈ 0.953 µM) | 128 (≈ 488 µM) | > 128 | Ratio (Staphylococcus aureus [22]): >512; Ratio (Staphylococcus aureus [23]): >512; Ratio (Staphylococcus aureus [24]): >512 |

— ChEMBL document CHEMBL3421607, “Design, synthesis and antibacterial activity of cinnamaldehyde derivatives as inhibitors of the bacterial cell division protein FtsZ” (Eur J Med Chem, 2015)
